Data on two compounds can be found in ChEMBL document CHEMBL1154855 (Eur J Med Chem, 2010).

pEC50: −log10 of the molar value. Converted amounts (≈) assume the structure as drawn.

The nature of data set [1]: (§1) Cytotoxicity against Herpes simplex virus 2 G infected HEL cells by trypan blue exclusion method. In kind it is cell-based. Particulars: human, HEL cells infected with herpes simplex virus 2 G. The essentials:
(§2)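 Uninfected confluent cultures were run in parallel with the infected cultures. Medium was replaced by 1 ml maintenance medium with serial compound concentrations; cell controls received no compound. Cultures were incubated at 37 °C. After 2 and 7 days, compound was withdrawn and viability was determined by trypan blue exclusion.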

A short description of data set [2]: Cytotoxicity against Feline coronavirus infected cat CRFK cells by trypan blue exclusion method. In kind it is cell-based, Felis catus. In short, it runs like this: as §2
Data set [3] can be described thus: (§3) Cytotoxicity against Vaccinia virus infected HEL cells by trypan blue exclusion method. In kind it is cell-based. Particulars: human, HEL cells infected with vaccinia virus. The essentials: as §2
Data set [4] in a line: (§4) Cytotoxicity against Herpes simplex virus 1 KOS infected HEL cells by trypan blue exclusion method. In kind it is cell-based. As to conditions: human, HEL cells infected with herpes simplex virus 1 KOS. In short, it runs like this: as §2
The subject of data set [5] is Vesicular stomatitis virus. The data set can be described thus: Antiviral activity against VSV infected in HEL cells assessed as protection from virus-induced cytopathogenicity after 1 to 2 days by MTT assay. In kind it is functional, organism-based. (In general: Damage to the host cells serves as the signal in cytopathic effect assays.)
Data set [6] can be described thus: Cytotoxicity against Feline herpesvirus infected cat CRFK cells by trypan blue exclusion method. In kind it is cell-based, Felis catus. The essentials:
as §2

A further data set relates to Feline coronavirus. The data set can be described thus: Antiviral activity against Feline coronavirus infected in cat CRFK cells assessed as protection from virus-induced cytopathogenicity by MTT assay. In kind it is functional, organism-based. As to conditions: Alphacoronavirus 1, CRFK.
The test system of another data set is Felid alphaherpesvirus 1. The data set can be described thus: Antiviral activity against Feline herpesvirus infected in cat CRFK cells assessed as protection from virus-induced cytopathogenicity by MTT assay. In kind it is functional, organism-based. As to conditions: Felid alphaherpesvirus 1, CRFK.
A short description of data set [7]: (§5) Cytotoxicity against VSV infected HEL cells by trypan blue exclusion method. In kind it is cell-based. As to conditions: human, HEL cells infected with VSV. In short, it runs like this:
as §2

Data set [8] has as its system HeLa. As to the kind of experiment: Cytotoxicity against VSV infected human HeLa cells by trypan blue exclusion method. As to conditions: hela. In kind it is cell-based. The essentials:
as §2

For data set [9], the system named is Human alphaherpesvirus 1. As to the kind of experiment: Antiviral activity against Herpes simplex virus 1 KOS infected in HEL cells assessed as protection from virus-induced cytopathogenicity after 2 to 3 days by MTT assay. In kind it is functional, organism-based. Particulars: Human alphaherpesvirus 1, KOS.
Data set [10] deals with Mammalian orthoreovirus 1. The data set can be described thus: Antiviral activity against Reovirus 1 infected in african green monkey Vero cells assessed as protection from virus-induced cytopathogenicity after 6 to 7 days by MTT assay. In kind it is functional, organism-based. As to conditions: Mammalian orthoreovirus 1, Vero.
The subject of another data set is Streptococcus viridans. As to the kind of experiment: Antibacterial activity against Streptococcus viridans after 24 hrs by broth microdilution method. In kind it is functional. As to conditions: Streptococcus viridans, 24 h; read-out: MIC. The essentials: (§6)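 Clinical isolates. Each dilution received 100 μl of 0.5 McFarland fresh culture. Solvent (DMSO), growth and standard controls were included. Tubes were incubated at 37 °C for 24 h. MIC is the highest dilution showing no turbidity. Tests were run in triplicate, with at least two repetitions.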

Data set [11] relates to HEL. Described as §1. Particulars: human, hel. In kind it is cell-based. The essentials:
as §2

Data set [12] concerns Vero. As to the kind of experiment: Cytotoxicity against Sindbis virus infected african green monkey Vero cells by trypan blue exclusion method. In kind it is cell-based. As to conditions: chlorocebus sabaeus, vero. In short, it runs like this: as §2
Another data set relates to Proteus mirabilis. As to the kind of experiment: Antibacterial activity against Proteus mirabilis after 24 hrs by broth microdilution method. In kind it is functional. Particulars: Proteus mirabilis, 24 h; read-out: MIC. The essentials: as §6
For data set [13], the system named is HEL. The data set is described as §3. In kind it is cell-based. Particulars: human, hel. In short, it runs like this:
as §2

The subject of data set [14] is HEL. The data set is described as §4. In kind it is cell-based. As to conditions: human, hel. The essentials:
as §2

Data set [15] has as its system Coxsackievirus B4. The data set can be described thus: Antiviral activity against Human coxsackievirus B4 infected in human HeLa cells assessed as protection from virus-induced cytopathogenicity after 2 days by MTT assay. In kind it is functional, organism-based. Particulars: Enterovirus B, 48 h.
The next data set has as its system Punta Toro virus. As to the kind of experiment: Antiviral activity against Punta Toro virus infected in african green monkey Vero cells assessed as protection from virus-induced cytopathogenicity by MTT assay. In kind it is functional, organism-based.
For data set [16], the system named is MDCK. As to the kind of experiment: Cytotoxicity against Influenza A virus subtype H3N2 infected MDCK cells by trypan blue exclusion method. In kind it is cell-based, Canis lupus familiaris. As to conditions: dog.
Data set [17] has as its system Vero. The data set can be described thus: Cytotoxicity against Reovirus 1 infected african green monkey Vero cells by trypan blue exclusion method. In kind it is cell-based. Particulars: chlorocebus sabaeus, vero. In short, it runs like this:
as §2

Data set [18] concerns Human alphaherpesvirus 1. As to the kind of experiment: Antiviral activity against acyclovir-sensitive Herpes simplex virus 1 KOS infected in HEL cells assessed as protection from virus-induced cytopathogenicity after 2 to 3 days by MTT assay. In kind it is functional, organism-based. As to conditions: Human alphaherpesvirus 1, KOS.
For data set [19], the system named is Vesicular stomatitis virus. As to the kind of experiment: Antiviral activity against VSV infected in human HeLa cells assessed as protection from virus-induced cytopathogenicity after 1 to 2 days by MTT assay. In kind it is functional, organism-based.
Data set [20] concerns Influenza A virus. The data set can be described thus: Antiviral activity against Influenza A virus H3N2 infected in MDCK cells assessed as protection from virus-induced cytopathogenicity after 6 to 7 days by MTT assay. In kind it is functional, organism-based.
The subject of data set [21] is MDCK. As to the kind of experiment: Cytotoxicity against Influenza B virus infected MDCK cells by trypan blue exclusion method. In kind it is cell-based, Canis lupus familiaris. As to conditions: dog.
For data set [22], the system named is HEL. The data set can be described thus: Cytotoxicity against acyclovir-sensitive Herpes simplex virus 1 KOS infected HEL cells by trypan blue exclusion method. As to conditions: human. In kind it is cell-based. In short, it runs like this:
as §2

Data set [23] concerns Vero. As to the kind of experiment: Cytotoxicity against Punta Toro virus infected african green monkey Vero cells by trypan blue exclusion method. In kind it is cell-based. Particulars: chlorocebus sabaeus, vero. The essentials:
as §2

In the next data set the test system is Sindbis virus. The data set can be described thus: Antiviral activity against Sindbis virus infected in african green monkey Vero cells assessed as protection from virus-induced cytopathogenicity after 2 to 3 days by MTT assay. In kind it is functional, organism-based.
The test system of data set [24] is Influenza A virus. The data set can be described thus: Antiviral activity against Influenza A virus H1N1 infected in MDCK cells assessed as protection from virus-induced cytopathogenicity after 6 to 7 days by MTT assay. In kind it is functional, organism-based.
The subject of the next data set is Influenza B virus. The data set can be described thus: Antiviral activity against Influenza B virus infected in MDCK cells assessed as protection from virus-induced cytopathogenicity after 6 to 7 days by MTT assay. In kind it is functional, organism-based.
Data set [25] deals with Coxsackievirus B4. As to the kind of experiment: Antiviral activity against Human coxsackievirus B4 infected in african green monkey Vero cells assessed as protection from virus-induced cytopathogenicity after 2 days by MTT assay. In kind it is functional, organism-based. As to conditions: Enterovirus B, 48 h.
The subject of another data set is Human alphaherpesvirus 2. The data set can be described thus: Antiviral activity against Herpes simplex virus 2 G infected in HEL cells assessed as protection from virus-induced cytopathogenicity after 2 to 3 days by MTT assay. As to conditions: Human alphaherpesvirus 2, strain G. In kind it is functional, organism-based.
Data set [26] concerns HEL. The description is as §5. In kind it is cell-based. Particulars: human, hel. The essentials:
as §2

Data set [27] has as its system HeLa. The data set can be described thus: Cytotoxicity against Human coxsackievirus B4 infected human HeLa cells by trypan blue exclusion method. Particulars: hela. In kind it is cell-based. In short, it runs like this:
as §2

Data set [28] deals with HeLa. As to the kind of experiment: Cytotoxicity against Respiratory syncytial virus infected human HeLa cells by trypan blue exclusion method. In kind it is cell-based. As to conditions: hela. The essentials: as §2
Data set [29] concerns MDCK. As to the kind of experiment: Cytotoxicity against Influenza A virus subtype H1N1 infected MDCK cells by trypan blue exclusion method. Particulars: dog. In kind it is cell-based, Canis lupus familiaris.
The next data set concerns Human respirovirus 3. As to the kind of experiment: Antiviral activity against PIV 3 infected in african green monkey Vero cells assessed as protection from virus-induced cytopathogenicity after 6 to 7 days by MTT assay. In kind it is functional, organism-based. Particulars: Human respirovirus 3, Vero.
For data set [30], the system named is Vero. As to the kind of experiment: Cytotoxicity against Human coxsackievirus B4 infected african green monkey Vero cells by trypan blue exclusion method. In kind it is cell-based. As to conditions: chlorocebus sabaeus, vero. The essentials:
as §2

Data set [31] deals with Respiratory syncytial virus. The data set can be described thus: Antiviral activity against Respiratory syncytial virus infected in human HeLa cells assessed as protection from virus-induced cytopathogenicity after 4 days by MTT assay. In kind it is functional, organism-based. Particulars: 96 h.
Data set [32] concerns Vero. The data set can be described thus: Cytotoxicity against PIV 3 infected african green monkey Vero cells by trypan blue exclusion method. In kind it is cell-based. As to conditions: chlorocebus sabaeus, vero. In short, it runs like this: as §2

Consider `Nc1nc2c(ncn2COC(CO)CO)c(=O)[nH]1` [GANCICLOVIR], for which the CC50 in data set [1], in [2] (CRFK cells infected with feline coronavirus), in data set [3], in data set [4], in [6] (CRFK cells infected with feline herpesvirus) and in data set [7] was more than 100000 nM in each case. The negative logarithm of the EC50 (pEC50) was less than 4.00 in [5], less than 4.00 in the data set with Feline coronavirus and 5.59 in the data set with Felid alphaherpesvirus 1.

Turning to `COc1cc(/C=C/C(=O)CC(=O)/C=C/c2ccc(O)c(OC)c2)ccc1O` [CURCUMIN], the CC50 in the data set on HeLa [8] was not below 10 nM; with HEL [11], more than 2 nM; in data set [2] (crfk), more than 271 nM; in the data set with Vero [12] it was 54 nM; with HEL [13] it was more than 2 nM; with HEL [14] it was not below 10 nM. For the same compound, the CC50 was more than 92 nM with MDCK [16]; 54 nM in the data set on Vero [17]; more than 92 nM in the data set with MDCK [21]; more than 271 nM in [6] (crfk); more than 2 nM in the data set on HEL [22]; 54 nM in the data set with Vero [23]. The CC50 in the data set with HEL [26] was more than 2 nM; with HeLa [27], not below 10 nM; with HeLa [28], not below 10 nM; with MDCK [29], more than 92 nM; in the data set with Vero [30] it was 54 nM; with Vero [32], 54 nM. Moreover, the pEC50 in the data set with Human alphaherpesvirus 1 [9] was less than 8.00; in [10] it was less than 8.00; in the data set on Coxsackievirus B4 [15], less than 8.00; in the data set on Punta Toro virus, less than 8.00; in the data set with Human alphaherpesvirus 1 [18] it was 8.00; in data set [19], less than 8.00. In addition, the negative logarithm of the EC50 (pEC50) with Influenza A virus [20] was less than 6.57; with Feline coronavirus, less than 6.57; with Felid alphaherpesvirus 1, less than 6.57; in the data set with Sindbis virus, less than 8.00; in the data set with Influenza A virus [24], less than 6.57; in the data set with Influenza B virus, less than 6.57. Besides, the pEC50 is less than 8.00 in the data set on Coxsackievirus B4 [25], 8.00 in the data set with Human alphaherpesvirus 2, less than 8.00 with Human respirovirus 3 and less than 8.00 in data set [31]. Moreover, the results for the MIC in the data set with Streptococcus viridans and with Proteus mirabilis were 2.47 µM (≈ 0.91 µg/mL) and 1.23 µM (≈ 0.453 µg/mL), respectively.

By CC50 is commonly meant the concentration giving 50% cytotoxicity. Broadly, the pEC50 is the negative decadic logarithm of the EC50, by convention in mol/L. A word on the MIC: it is the lowest concentration that inhibits growth of the organism.
